Results: ChEMBL document CHEMBL4184148 (Bioorg Med Chem Lett, 2017)

What was measured:
[1] = biological target: Casein kinase II subunit alpha (Homo sapiens) (UniProt P68400); test: Binding affinity to wild-type human full length CSNK2A1 (M1 to Q391 residues) expressed in HEK293 cells at 1 uM by Kinomescan method relative to control; type: cell-based
In short: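 Run as one kinome-wide competition binding panel with each compound at a single fixed concentration. Results were plotted as a kinome-wide selectivity map.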

[2] = biological target: Platelet-derived growth factor receptor alpha (Homo sapiens) (UniProt P16234); test: Binding affinity to wild-type human partial length PDGFRA (V575 to D1002 residues) expressed in HEK293 cells at 1 uM by Kinomescan method relative to control; type: cell-based
[3] = biological target: Serine/threonine-protein kinase MRCK gamma (Homo sapiens) (UniProt Q6DT37); test: Binding affinity to wild-type human partial length DMPK2 (S46 to S408 residues) expressed in Escherichia coli BL21 at 1 uM by Kinomescan method relative to control
[4] = biological target: Serine/threonine-protein kinase PLK2 (Homo sapiens) (UniProt Q9NYY3); test: Binding affinity to wild-type human partial length PLK2 (H58 to F354 residues) expressed in HEK293 cells at 1 uM by Kinomescan method relative to control; type: cell-based
[5] = biological target: Epithelial discoidin domain-containing receptor 1 (Homo sapiens) (UniProt Q08345); test: Binding affinity to wild-type human partial length DDR1 (R565 to V876 residues) expressed in Escherichia coli BL21 at 1 uM by Kinomescan method relative to control
[6] = biological target: Ephrin type-A receptor 4 (Homo sapiens) (UniProt P54764); test: Binding affinity to wild-type human partial length EPHA4 (T601 to R897 residues) expressed in Escherichia coli BL21 at 1 uM by Kinomescan method relative to control
[7] = tested on: Phosphatidylinositol 4,5-bisphosphate 3-kinase catalytic subunit alpha isoform (Homo sapiens), P42336 [M1043I]; test: Binding affinity to human partial length PIK3CA M1043I mutant (R108 to N1068 residues) expressed in HEK293 cells at 1 uM by Kinomescan method relative to control; type: cell-based
[8] = biological target: Receptor-type tyrosine-protein kinase FLT3 (Homo sapiens) (UniProt P36888); test: Binding affinity to wild-type human partial length autoinhibited FLT3 (H564 to Y969 residues) expressed in HEK293 cells at 1 uM by Kinomescan method relative to control; type: cell-based; design: scale not given: the % may be the effect or the level left
[9] = biological target: Non-receptor tyrosine-protein kinase TNK1 (Homo sapiens) (UniProt Q13470); test: Binding affinity to wild-type human full length TNK1 (M1 to P661 residues) expressed in Escherichia coli BL21 at 1 uM by Kinomescan method relative to control
In short: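 Kinome-wide competition binding panel run by an outside provider, with each compound tested at a single concentration. Activity is read against the kinase panel.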

[10] = biological target: Serine/threonine-protein kinase WNK3 (Homo sapiens) (UniProt Q9BYP7); test: Binding affinity to wild-type human partial length WNK3 (M1 to D434 residues) expressed in HEK293 cells at 1 uM by Kinomescan method relative to control; type: cell-based
HEK293 = test: Cytotoxicity against human HEK293 cells assessed as reduction in cell viability after 72 hrs by CellTiter-Glo assay; type: cell-based; conditions: HEK293, 72 h
In short: (§1)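 Cells were treated across a dose-response range for 72 h, and viability was read by CellTiter-Glo luminescence. Measurements were made in triplicate and reported with standard error.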

HCT-116 [11] = test: Cytotoxicity against human HCT116 cells assessed as reduction in cell viability after 72 hrs by CellTiter-Glo assay; type: functional, cell-based; conditions: HCT-116, 72 h; in short: as §1
PC-3 = test: Cytotoxicity against human PC3 cells assessed as reduction in cell viability up to 33.3 uM after 72 hrs by CellTiter-Glo assay relative to control; type: functional
HCT-116 [12] = test: Cytotoxicity against human HCT116 cells assessed as reduction in cell viability up to 33.3 uM after 72 hrs by CellTiter-Glo assay relative to control; type: functional

Chain of Casein kinase II subunit alpha (Homo sapiens) (P68400 whole entry, looked up, the tested form may be a part): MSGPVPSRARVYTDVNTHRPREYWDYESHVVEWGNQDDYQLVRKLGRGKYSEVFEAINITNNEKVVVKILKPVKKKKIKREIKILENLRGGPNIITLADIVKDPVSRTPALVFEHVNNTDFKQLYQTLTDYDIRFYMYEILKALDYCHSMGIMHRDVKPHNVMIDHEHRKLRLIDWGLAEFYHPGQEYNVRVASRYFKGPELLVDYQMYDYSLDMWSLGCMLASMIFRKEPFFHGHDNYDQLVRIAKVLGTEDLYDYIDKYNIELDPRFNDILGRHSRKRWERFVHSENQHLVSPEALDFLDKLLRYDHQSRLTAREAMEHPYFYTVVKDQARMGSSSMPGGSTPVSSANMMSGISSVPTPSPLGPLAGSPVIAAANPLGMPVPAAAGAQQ
Chain of Non-receptor tyrosine-protein kinase TNK1 (Homo sapiens) (Q13470 whole entry, the tested form may be a part): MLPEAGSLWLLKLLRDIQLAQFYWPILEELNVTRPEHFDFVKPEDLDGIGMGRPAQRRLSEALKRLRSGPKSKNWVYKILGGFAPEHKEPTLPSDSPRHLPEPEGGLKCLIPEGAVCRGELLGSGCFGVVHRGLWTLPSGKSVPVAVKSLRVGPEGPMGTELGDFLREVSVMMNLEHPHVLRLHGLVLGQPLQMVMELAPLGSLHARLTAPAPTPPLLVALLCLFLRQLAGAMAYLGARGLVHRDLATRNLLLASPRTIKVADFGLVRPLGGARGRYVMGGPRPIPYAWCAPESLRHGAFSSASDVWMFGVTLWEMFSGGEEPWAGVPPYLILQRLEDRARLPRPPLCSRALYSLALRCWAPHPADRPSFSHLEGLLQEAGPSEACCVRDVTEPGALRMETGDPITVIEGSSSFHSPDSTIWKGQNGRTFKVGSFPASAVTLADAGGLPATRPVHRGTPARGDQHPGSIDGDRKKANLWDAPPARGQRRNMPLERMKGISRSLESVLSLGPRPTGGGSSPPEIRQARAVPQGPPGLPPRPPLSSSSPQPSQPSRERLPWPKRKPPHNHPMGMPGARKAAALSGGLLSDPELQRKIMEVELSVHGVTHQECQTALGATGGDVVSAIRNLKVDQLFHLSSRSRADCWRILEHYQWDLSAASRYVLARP
Chain of Serine/threonine-protein kinase MRCK gamma (Homo sapiens) (Q6DT37 whole entry, the tested form may be a part): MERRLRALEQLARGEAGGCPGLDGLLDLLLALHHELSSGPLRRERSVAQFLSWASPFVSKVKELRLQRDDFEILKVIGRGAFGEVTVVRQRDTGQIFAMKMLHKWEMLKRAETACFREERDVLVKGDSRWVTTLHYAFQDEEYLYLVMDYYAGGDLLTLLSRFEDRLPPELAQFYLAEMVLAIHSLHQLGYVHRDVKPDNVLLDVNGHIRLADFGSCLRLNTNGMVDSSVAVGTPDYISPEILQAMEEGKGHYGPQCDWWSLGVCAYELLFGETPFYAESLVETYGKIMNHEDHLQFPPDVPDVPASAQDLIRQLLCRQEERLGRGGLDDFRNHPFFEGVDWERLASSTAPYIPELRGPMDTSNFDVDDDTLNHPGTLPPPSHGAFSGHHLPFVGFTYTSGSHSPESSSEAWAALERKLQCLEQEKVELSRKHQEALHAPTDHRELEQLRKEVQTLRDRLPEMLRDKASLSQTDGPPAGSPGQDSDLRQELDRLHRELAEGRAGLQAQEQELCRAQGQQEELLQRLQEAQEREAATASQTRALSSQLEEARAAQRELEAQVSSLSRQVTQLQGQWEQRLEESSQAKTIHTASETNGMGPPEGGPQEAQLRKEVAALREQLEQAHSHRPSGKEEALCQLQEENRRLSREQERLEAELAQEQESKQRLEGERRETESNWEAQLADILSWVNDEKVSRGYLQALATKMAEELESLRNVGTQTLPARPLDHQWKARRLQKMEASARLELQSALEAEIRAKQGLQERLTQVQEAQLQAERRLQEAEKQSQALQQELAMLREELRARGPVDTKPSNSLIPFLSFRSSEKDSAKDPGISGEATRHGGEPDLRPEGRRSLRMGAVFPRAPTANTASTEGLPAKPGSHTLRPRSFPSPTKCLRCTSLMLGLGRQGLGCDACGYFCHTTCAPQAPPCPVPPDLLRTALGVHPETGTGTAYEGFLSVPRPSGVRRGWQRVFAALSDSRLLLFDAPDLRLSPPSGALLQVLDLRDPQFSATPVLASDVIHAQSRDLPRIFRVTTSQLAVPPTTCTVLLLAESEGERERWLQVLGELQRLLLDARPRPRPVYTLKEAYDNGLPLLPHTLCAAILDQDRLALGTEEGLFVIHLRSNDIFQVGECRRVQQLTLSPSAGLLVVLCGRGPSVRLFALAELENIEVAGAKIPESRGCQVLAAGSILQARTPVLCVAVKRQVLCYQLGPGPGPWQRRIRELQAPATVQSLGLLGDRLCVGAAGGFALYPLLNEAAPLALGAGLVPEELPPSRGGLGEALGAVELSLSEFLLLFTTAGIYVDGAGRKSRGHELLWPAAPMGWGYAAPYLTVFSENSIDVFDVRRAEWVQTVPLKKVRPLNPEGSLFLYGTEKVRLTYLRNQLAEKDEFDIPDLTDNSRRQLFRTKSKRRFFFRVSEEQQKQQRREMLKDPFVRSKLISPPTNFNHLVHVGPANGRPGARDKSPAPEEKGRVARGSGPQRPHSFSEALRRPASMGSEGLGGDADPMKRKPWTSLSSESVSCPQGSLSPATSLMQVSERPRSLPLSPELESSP
Chain of Platelet-derived growth factor receptor alpha (Homo sapiens) (P16234 whole entry, the tested form may be a part): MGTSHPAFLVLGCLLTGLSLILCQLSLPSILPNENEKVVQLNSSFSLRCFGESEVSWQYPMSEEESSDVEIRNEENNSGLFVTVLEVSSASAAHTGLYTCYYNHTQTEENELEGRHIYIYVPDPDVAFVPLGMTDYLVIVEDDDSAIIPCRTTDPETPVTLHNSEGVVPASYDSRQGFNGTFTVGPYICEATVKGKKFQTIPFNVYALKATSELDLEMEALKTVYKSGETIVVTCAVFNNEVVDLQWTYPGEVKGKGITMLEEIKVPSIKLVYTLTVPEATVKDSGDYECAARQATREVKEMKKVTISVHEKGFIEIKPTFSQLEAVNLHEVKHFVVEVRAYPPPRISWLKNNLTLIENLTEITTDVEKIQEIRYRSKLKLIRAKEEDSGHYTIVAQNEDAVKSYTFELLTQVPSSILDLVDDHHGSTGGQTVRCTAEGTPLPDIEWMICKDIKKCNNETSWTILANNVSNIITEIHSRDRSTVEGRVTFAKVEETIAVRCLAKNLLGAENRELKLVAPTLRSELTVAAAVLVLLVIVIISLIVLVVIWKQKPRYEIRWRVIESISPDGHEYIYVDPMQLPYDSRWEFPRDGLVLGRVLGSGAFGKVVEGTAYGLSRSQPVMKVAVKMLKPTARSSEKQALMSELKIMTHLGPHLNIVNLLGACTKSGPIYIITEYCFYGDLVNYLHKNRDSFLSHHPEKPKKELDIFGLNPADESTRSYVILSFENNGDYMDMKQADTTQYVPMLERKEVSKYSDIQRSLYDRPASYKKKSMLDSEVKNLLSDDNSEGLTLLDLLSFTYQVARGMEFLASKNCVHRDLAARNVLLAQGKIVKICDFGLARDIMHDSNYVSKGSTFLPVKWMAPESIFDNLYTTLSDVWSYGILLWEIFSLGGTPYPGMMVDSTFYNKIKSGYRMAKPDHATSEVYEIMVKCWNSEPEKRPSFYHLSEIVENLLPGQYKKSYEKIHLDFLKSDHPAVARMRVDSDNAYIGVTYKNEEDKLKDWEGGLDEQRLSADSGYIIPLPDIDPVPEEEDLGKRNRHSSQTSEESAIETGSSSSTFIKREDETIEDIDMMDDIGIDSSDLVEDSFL
Chain of Ephrin type-A receptor 4 (Homo sapiens) (P54764 whole entry, the tested form may be a part, canonical isoform): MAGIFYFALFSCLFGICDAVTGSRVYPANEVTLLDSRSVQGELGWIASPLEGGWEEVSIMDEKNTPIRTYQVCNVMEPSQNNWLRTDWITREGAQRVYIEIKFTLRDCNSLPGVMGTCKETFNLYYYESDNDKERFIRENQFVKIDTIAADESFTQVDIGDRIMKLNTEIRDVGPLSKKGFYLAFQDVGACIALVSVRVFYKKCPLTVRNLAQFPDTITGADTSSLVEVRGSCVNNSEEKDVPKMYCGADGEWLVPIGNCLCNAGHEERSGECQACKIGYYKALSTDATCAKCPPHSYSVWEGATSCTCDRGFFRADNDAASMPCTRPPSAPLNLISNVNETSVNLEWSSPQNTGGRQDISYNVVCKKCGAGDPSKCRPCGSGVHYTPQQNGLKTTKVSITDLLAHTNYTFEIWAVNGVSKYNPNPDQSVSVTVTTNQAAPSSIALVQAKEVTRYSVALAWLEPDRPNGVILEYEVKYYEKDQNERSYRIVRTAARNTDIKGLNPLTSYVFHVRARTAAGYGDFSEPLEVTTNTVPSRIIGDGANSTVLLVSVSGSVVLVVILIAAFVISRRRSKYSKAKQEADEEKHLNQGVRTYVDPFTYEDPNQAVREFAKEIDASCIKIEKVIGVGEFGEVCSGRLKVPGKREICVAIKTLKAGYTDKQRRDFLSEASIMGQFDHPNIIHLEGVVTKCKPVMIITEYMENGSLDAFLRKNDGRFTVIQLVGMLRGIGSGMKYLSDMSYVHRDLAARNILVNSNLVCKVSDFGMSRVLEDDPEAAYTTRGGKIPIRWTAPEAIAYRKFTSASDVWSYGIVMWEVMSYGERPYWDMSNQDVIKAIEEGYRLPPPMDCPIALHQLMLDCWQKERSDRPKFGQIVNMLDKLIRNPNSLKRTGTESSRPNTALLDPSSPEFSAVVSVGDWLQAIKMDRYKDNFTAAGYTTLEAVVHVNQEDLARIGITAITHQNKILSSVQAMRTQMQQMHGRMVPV

SMILES	Activity [1]	Activity [2]	Activity [3]	Activity [4]	Activity [5]	Activity [6]	Activity [7]	Activity [8]	Activity [9]	Activity [10]	IC50 (HEK293)	IC50 (HCT-116 [11])	Activity (PC-3)	Activity (HCT-116 [12])
CCC(=O)Nc1ccc(C(=O)Nc2ccc(Nc3ncc4c(n3)N(C)c3ccc(C)cc3C(=O)N4C)cc2)cc1	47%	63%	77%	74%	86%	97%	83%	85%	71%	100%	100 nM	–	–	–
C=CC(=O)Nc1ccc(C(=O)Nc2ccc(Nc3ncc4c(n3)N(C)c3ccc(C)cc3C(=O)N4C)cc2)cc1	95%	91%	100%	90%	92%	93%	64%	84%	89%	100%	–	845 nM	50%	50%
